WT yeast gro inh: growth inhibition of WT yeast, mitochondrial fusion screen; inhibition, % at 10 µM; AID 1362; actives 2.1% (n = 190,000); mitochondrial fusion phenotypic screen, WT strain; in the data active = inhibition above about 58%; tested in S. cerevisiae
MEKK2wt PB1 HTS: raises or lowers MEK5 binding to wildtype human MEKK2 PB1 domain; Q9Y2U5; bead flow cytometry, Alexa488-MEK5 binding to MEKK2 WT; actives lie on both sides; binding response (% of control), % at 10 µM; actives 1.1% (n = 290,000); in the data active = binding response below about 67% or above about 130%
ABCG2 inh: inhibitors of human ABCG2 transporter, ABCB1 counter-screen | IgMXP3 cells, JC-1 efflux, flow cytometry | inhibition, % at 6.6 µM | actives 0.1% (n = 190,000) | Q9UNQ0;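 active = inhibition above 80%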
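material = IgMXP3 (ABCG2) plus far-red-tagged CCRF-Adr (ABCB1) cells | amount = 3 million cells/mL, equal mix of both lines | also added = JC-1 transporter substrate | dosing = one concentration, 6.6 µM final | schedule = 10 min at 25 °C | measured by = flow cytometric JC-1 green MFI at 530 nm | read-out basis = percent efflux inhibition, scaled nicardipine 100% to DMSO 0%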
MEKK3 PB1 HTS: modulators (inhibitors or enhancers) of MEK5 binding to human MEKK3 PB1 domain. bead-based flow cytometry, Alexa488-MEK5 binding to MEKK3; actives lie on both sides; 0 = blocked by unlabeled MEK5, 100 = vehicle. actives 1.4% (n = 290,000). AID 1529. Q99759. binding response (% of control), % at 10 µM;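 active = binding response more than 3 SD above or below the average of its plate-row segment, actives on both sides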;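 note: Alexa488 bead fluorescence after subtracting the streptavidin-only scavenger bead signal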
ABCB1 inh: human ABCB1 inhibition, ABCG2 as counter-screen | P08183 | CCRF-Adr cells, JC-1 efflux, flow cytometry | inhibition, % at 6.6 µM | actives 0.067% (n = 190,000); in the data active = inhibition above about 40%;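 note: higher value means more JC-1 retained so stronger ABCB1 efflux block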
MEKK2mut PB1 HTS: signal of MEK5 binding to mutant human MEKK2 PB1 domain; bead flow cytometry, Alexa488-MEK5 binding to MEKK2 mutant; percent response, % at 10 µM; actives 0.35% (n = 290,000); in the data active = percent response above about 24%, passing the limit was not always enough
Each line names hits and unclear results; the compound was inactive in the other large screens. A selection: hits, their analogues and other compounds. The true share with any hit is near 3.5%.

Cc1nn(C(C)(C)C)c(OC(=O)c2ccc3c(c2)OCO3)c1Sc1ccccc1	WT yeast gro inh 75
Cc1nn(-c2nc3ccccc3[nH]2)c(N)c1-c1ccccc1	WT yeast gro inh 72.3
CC(C)N(Cc1nc(-c2ccccc2)no1)C(=O)C(Cl)(Cl)Cl	WT yeast gro inh 72.1
CCn1ccnc1CN1CCc2c([nH]c3ccccc23)C1C1CCCCC1 (configuration not stated)	WT yeast gro inh 65
COc1cccc(C2=CC(c3cc(OC)ccc3OC)n3nnnc3N2)c1 (configuration not stated)	none (no result: MEKK2wt PB1 HTS, MEKK3 PB1 HTS, MEKK2mut PB1 HTS)
CCOC(=O)c1[nH]c(=O)[nH]c1COC(=O)c1cc2ccccc2o1	none
c1ccc(-c2csc(N3CCN(c4ccccn4)CC3)n2)cc1	WT yeast gro inh 63
CCOC(=O)N1CCN(c2ncnc3c2[nH]c2ccc(OC)cc23)CC1	none
Cc1ccc(-c2csc(NC(=O)c3ccc(-c4ccccc4)cc3)n2)o1	WT yeast gro inh 77.5
CCOc1ccccc1CN1CCC(n2nccc2NC(=O)CCc2ccccc2)CC1	none (no result: WT yeast gro inh, ABCG2 inh, ABCB1 inh)
O=C(N=Nc1c(O)[nH]c2ccccc12)c1cccs1	none
Cc1nn(CC(O)CN2c3ccccc3Sc3ccccc32)c(C)c1Br (configuration not stated)	WT yeast gro inh 91
CCOC(=O)N1CCN(CC(=O)Nc2ccc(Oc3ccccc3)cc2)CC1	none (no result: WT yeast gro inh, MEKK2wt PB1 HTS, MEKK3 PB1 HTS, MEKK2mut PB1 HTS)
CC(C)OC(=O)c1cccnc1N1CCN(c2cccc(Cl)c2)CC1	WT yeast gro inh 73
COc1ccc(NC(=O)CCNC(=O)c2ccco2)cc1Cl	none (no result: WT yeast gro inh, ABCG2 inh, ABCB1 inh)
CCCOc1cc(N(CC)CC)ccc1/C=C(/C#N)c1nc2ccc(C)cc2[nH]1	MEKK2wt PB1 HTS 57.0, MEKK2mut PB1 HTS 87.0
CCOC(=O)C1=C(c2cccc(Oc3ccccc3)c2)NC(=S)NC1C (configuration not stated)	WT yeast gro inh 64.2
Cc1ccc(OCC(=O)N2CCN(c3nnc(-c4ccc(C)cc4)c4ccccc34)CC2)cc1	WT yeast gro inh 79.0
CNC(=O)COC(=O)c1ccc2c(c1)NC(=O)C1CCCN21 (configuration not stated)	none (no result: WT yeast gro inh, ABCG2 inh, ABCB1 inh)
COc1cc(C2NC(=O)C(C#N)=C(Nc3cccc(C)c3)S2)ccc1O (configuration not stated)	none (no result: WT yeast gro inh, ABCG2 inh, ABCB1 inh)
CC(=O)Nc1cccc(Oc2ncnc3scc(-c4ccc(C(C)C)cc4)c23)c1	WT yeast gro inh 72
O=C(Oc1cccc(C(=S)N2CCCCC2)c1)c1ccccc1	WT yeast gro inh 60
CCc1nnc(NC(=O)c2ccc(S(=O)(=O)N3CCCc4ccccc43)cc2)o1	WT yeast gro inh 69.9
Cc1cccc(NC(=O)C2C(c3ccccc3)C2(Cl)Cl)c1 (configuration not stated)	WT yeast gro inh 64
Cc1cc(Br)ccc1NC(=O)CN1C(=O)C2C3CC(c4ccccc4)C(C3)C2C1=O (configuration not stated)	WT yeast gro inh 78 (no result: MEKK2wt PB1 HTS, MEKK3 PB1 HTS, MEKK2mut PB1 HTS)
Cc1cc(/C=C2/C(=O)NN(c3ccccc3)C2=O)c(C)n1-c1ccc(O)cc1	none
COc1ccc(-n2cccc2/C=C/[N+](=O)[O-])cc1	WT yeast gro inh 70
Cn1c(NC(=O)c2ccc(C(C)(C)C)cc2)cc(=O)n(C)c1=O	none
Cc1cc(C)cc(-n2c(C)cc(/C=N/NC(=O)CN(c3c(C)cccc3C)S(C)(=O)=O)c2C)c1	WT yeast gro inh 60
CCN(CC)c1ccc(/C=C2\CCC(/C=C(\C#N)C(=O)Nc3ccccc3F)=C2N2CCOCC2)cc1	none (no result: MEKK2wt PB1 HTS, MEKK3 PB1 HTS, MEKK2mut PB1 HTS)
Cn1c(=O)[nH]c(=O)c2c1nc(Br)n2CCSc1ncccn1	WT yeast gro inh 75
COc1ccc(/C=N/N(Cc2ccccc2)c2ccccc2)cc1O	WT yeast gro inh 82.5
CC(=O)c1cccc(CN2CCCC(CCC(=O)NCc3ccc(C)o3)C2)c1 (configuration not stated)	none
Cc1cccc(C)c1N(CC(=O)NCc1ccco1)C(=O)CNS(=O)(=O)c1ccc(F)cc1	none (no result: WT yeast gro inh, ABCG2 inh, ABCB1 inh)
COC(=O)c1ccccc1NC(=O)CNc1cc(Cl)ccc1N1CCOCC1	WT yeast gro inh 64
CCOC(=O)c1cc(-c2ccccc2)n(CCC(=O)N2CCN(c3ccc(OC)cc3)CC2)c1C	MEKK2wt PB1 HTS 2.0
O=C(Oc1ccc(C(=S)N2CCCCC2)cc1)c1ccccc1	none
CC1=CC(C)(C)N(C(=O)c2ccc(F)cc2)c2cc3c(cc21)OCO3	WT yeast gro inh 71 (no result: MEKK2wt PB1 HTS, MEKK3 PB1 HTS, MEKK2mut PB1 HTS)
CCOc1cccc2sc(N(CCN(C)C)C(=O)c3cc4ccccc4cc3OC)nc12	MEKK2wt PB1 HTS 149 (no result: WT yeast gro inh, ABCG2 inh, ABCB1 inh)
COc1ccc(N2CCN(C(=O)c3ccc(NC(=O)C4=CSCCO4)cc3)CC2)cc1	none (no result: WT yeast gro inh, ABCG2 inh, ABCB1 inh)
S=c1nc(-c2sccc2OCc2ccc(Cl)cc2Cl)[nH][nH]1	WT yeast gro inh 64
Cc1cccc(C(=O)O/N=C(\N)Cc2ccc([N+](=O)[O-])cc2)c1	none
Cc1ccccc1NC(=O)c1c(Cl)nc(C)c(Cl)c1C	none
Cc1cc(C)nc(Sc2ncnc(N)c2[N+](=O)[O-])n1	none
O=C(Nc1cc(F)cc(F)c1)c1ccc(NCCc2ccccc2)c([N+](=O)[O-])c1	none
O=C(NC1CCCc2ccccc21)c1c(F)cccc1Cl (configuration not stated)	none (no result: WT yeast gro inh, ABCG2 inh, ABCB1 inh)
COCCCNC(=S)NC1CC2CCCC(C1)N2Cc1ccco1 (configuration not stated)	WT yeast gro inh 99
CSc1nc(Sc2ccccc2Cl)c2ccccc2n1	WT yeast gro inh 68
Cc1nn(-c2ccccc2)c(Cl)c1/C=N/NS(=O)(=O)c1ccc(Br)cc1	WT yeast gro inh 58.2
CC(C)COC(=O)CCn1[nH]c(=O)c2ccccc2c1=O	none
COc1ccc(-c2csc3nc(C)nc(N4CCC(C)CC4)c23)cc1OC	WT yeast gro inh 63
O=C(NCCCN1CCOCC1)c1ccc2c(=O)n(Cc3ccc(Cl)cc3)c(=S)[nH]c2c1	none (no result: WT yeast gro inh, ABCG2 inh, ABCB1 inh)
CN(C(=O)c1ccc(COc2ccccc2Br)o1)c1ccccc1	WT yeast gro inh 67
O=C(CCc1ccccc1)Nc1ccnn1C1CCN(C/C=C/c2ccccc2)CC1	MEKK2mut PB1 HTS 27.0 (no result: WT yeast gro inh, ABCG2 inh, ABCB1 inh)
Cc1ccc(S(=O)(=O)Nc2cc(C)on2)cc1	none (no result: WT yeast gro inh, ABCG2 inh, ABCB1 inh)
CCOC(=O)c1cnc(SC)nc1Sc1ccccc1Cl	WT yeast gro inh 67
CCn1c(SCC(=O)NC2CCCC2)nnc1C(C)C	none (no result: WT yeast gro inh, ABCG2 inh, ABCB1 inh)
CN(C)c1cccc2c1c(NC(=O)c1ccc(Cl)cc1)nn2C	none (no result: WT yeast gro inh, ABCG2 inh, ABCB1 inh)
Cc1ccc(-c2cc(-c3ccccc3C)[nH]n2)c(O)c1	WT yeast gro inh 65
CCOc1ccc(Oc2c(/C=N/NC(C)=O)c(C)nn2-c2ccccc2)cc1	none
COCCN=c1scc(C)n1/N=C/C1CC2C=CC1C2 (configuration not stated)	none
O=C(Nc1ccc(Cl)c(-c2nc3ccccc3[nH]2)c1)c1ccc2c(c1)OCO2	none
O=C(C1CCCO1)N1CCN(C(=S)Nc2ccc(F)cc2)CC1 (configuration not stated)	none

Screening results as filed in PubChem BioAssay.
